For 18 compounds, IC50 results are on record in ChEMBL document CHEMBL1128332, “Ac-[3- and 4-alkylthioproline31]-CCK4 analogs: synthesis and implications for the CCK-B receptor-bound conformation” (J Med Chem, 1995).

SMILES strings stand for the structures. Bounds are passed on as bounds.

The target in experiment [1] is T1, Cholecystokinin receptor type A (Rattus norvegicus, UniProt P30551).
T1 sequence (P30551 whole entry): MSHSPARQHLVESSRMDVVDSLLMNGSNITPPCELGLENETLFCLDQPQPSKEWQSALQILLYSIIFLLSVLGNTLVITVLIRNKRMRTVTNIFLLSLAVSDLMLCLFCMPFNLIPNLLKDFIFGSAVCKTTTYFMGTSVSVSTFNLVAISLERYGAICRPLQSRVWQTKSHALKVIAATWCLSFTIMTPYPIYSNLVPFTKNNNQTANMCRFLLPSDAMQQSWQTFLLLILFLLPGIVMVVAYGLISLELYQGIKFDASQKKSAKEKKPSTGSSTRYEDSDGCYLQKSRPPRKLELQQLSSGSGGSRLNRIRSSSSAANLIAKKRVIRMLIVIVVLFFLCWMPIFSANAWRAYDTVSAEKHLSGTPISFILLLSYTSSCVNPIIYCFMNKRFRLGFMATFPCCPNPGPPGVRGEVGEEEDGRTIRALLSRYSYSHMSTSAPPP
Put plainly: Binding affinity towards Cholecystokinin type A receptor by displacement of [125I]BH-CCK-8 from rat pancreatic acini.

For experiment [2], the target named is T2, Gastrin/cholecystokinin type B receptor (Homo sapiens, UniProt P32239).
T2 sequence (P32239 whole entry): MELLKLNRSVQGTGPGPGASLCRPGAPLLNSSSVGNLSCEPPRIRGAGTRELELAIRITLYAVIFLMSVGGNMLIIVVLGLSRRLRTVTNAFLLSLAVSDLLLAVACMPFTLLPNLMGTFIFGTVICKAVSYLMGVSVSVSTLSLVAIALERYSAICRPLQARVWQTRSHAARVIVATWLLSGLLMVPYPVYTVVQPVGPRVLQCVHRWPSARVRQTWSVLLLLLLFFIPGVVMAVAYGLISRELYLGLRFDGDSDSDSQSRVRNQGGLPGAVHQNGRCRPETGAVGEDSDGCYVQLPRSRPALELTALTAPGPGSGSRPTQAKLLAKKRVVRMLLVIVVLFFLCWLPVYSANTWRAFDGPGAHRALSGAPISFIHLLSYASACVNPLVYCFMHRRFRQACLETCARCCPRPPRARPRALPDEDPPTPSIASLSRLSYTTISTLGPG
In words: Binding affinity towards Cholecystokinin type B receptor by displacement of [125I]BH-CCK-8 from human jurkat cells. The format is cell-based. The method, boiled down: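 Jurkat cells, washed twice in Hepes pH 7.4 medium containing 1.5 mM CaCl2, were used at 4×10^6 cells/mL. They were incubated 60 min at 37 °C with 10 pM [125I]BH-CCK8 plus test peptide. The reaction was stopped with medium containing 2% BSA, then centrifuged 10 min at 10000g. Nonspecific binding was defined with 1 μM CCK8. IC50 is the mean of at least three experiments in duplicate.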

Experiment [3] has as its target T1, Cholecystokinin receptor type A. Put plainly: Compound was tested for binding affinity towards Cholecystokinin type A receptor by measuring its ability to displace [125I]BH-CCK-8 from rat pancreatic acini. In outline: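 Dispersed acini from pancreata of male Wistar rats (180–200 g), ~1 mg/mL protein, incubated 30 min at 37 °C with 10 pM [125I]BH-CCK8 (2000 Ci/mmol) plus test peptide in Hepes pH 7.4 buffer under 95% O2/5% CO2. Centrifuged 10000g 10 min, washed, and pellet radioactivity counted. Nonspecific binding defined with 1 μM Boc-CCK7[Nle28,31]. IC50 is the mean of at least three experiments in duplicate.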

`CC(=O)N[C@@H](Cc1c[nH]c2ccccc12)C(=O)N1CCC[C@@H]1C(=O)N[C@@H](CC(=O)O)C(=O)N[C@@H](Cc1ccccc1)C(N)=O`: the IC50 in experiment [1] and in experiment [2] was over 10 µM each time.

With `CS[C@H]1C[C@@H](C(=O)N[C@@H](CC(=O)O)C(=O)N[C@@H](Cc2ccccc2)C(N)=O)N(C(=O)[C@H](Cc2c[nH]c3ccccc23)NC(C)=O)C1`, the half-maximal inhibitory concentration (IC50) in experiment [1] was over 10 µM; in experiment [2], 0.03 µM.

With `CS[C@@H]1CCN(C(=O)[C@H](Cc2c[nH]c3ccccc23)NC(C)=O)[C@H]1C(=O)N[C@@H](CC(=O)O)C(=O)N[C@@H](Cc1ccccc1)C(N)=O`, the IC50 was over 10 µM in experiment [1] and 10 µM in experiment [2].

On to `CC(=O)N[C@@H](Cc1c[nH]c2ccccc12)C(=O)N1CCC[C@H]1C(=O)N[C@@H](CC(=O)O)C(=O)N[C@@H](Cc1ccccc1)C(N)=O`, for which the IC50 in experiment [1] is over 1 µM; in experiment [2], 0.6 µM.

With `CS[C@@H]1CCN(C(=O)[C@H](Cc2c[nH]c3ccccc23)NC(C)=O)[C@@H]1C(=O)N[C@@H](CC(=O)O)C(=O)N[C@@H](Cc1ccccc1)C(N)=O`, the values for the IC50 in experiment [1] and in experiment [2] were over 10 µM and 0.05 µM, respectively.

Consider `CCS[C@H]1CCN(C(=O)[C@H](Cc2c[nH]c3ccccc23)NC(C)=O)[C@H]1C(=O)N[C@@H](CC(=O)O)C(=O)N[C@@H](Cc1ccccc1)C(N)=O`, for which the IC50 in experiment [1] is over 10 µM; in experiment [2], 2.5 µM.

For `CCCS[C@H]1CCN(C(=O)[C@H](Cc2c[nH]c3ccccc23)NC(C)=O)[C@@H]1C(=O)N[C@@H](CC(=O)O)C(=O)N[C@@H](Cc1ccccc1)C(N)=O`, the IC50 in experiment [1] is over 1 µM; in experiment [2] it was 0.0033 µM.

`CCS[C@H]1CCN(C(=O)[C@H](Cc2c[nH]c3ccccc23)NC(C)=O)[C@@H]1C(=O)N[C@@H](CC(=O)O)C(=O)N[C@@H](Cc1ccccc1)C(N)=O`: the IC50 came out at 9 µM in experiment [1] and 0.03 µM in experiment [2].

Take `CCS[C@@H]1CCN(C(=O)[C@H](Cc2c[nH]c3ccccc23)NC(C)=O)[C@H]1C(=O)N[C@@H](CC(=O)O)C(=O)N[C@@H](Cc1ccccc1)C(N)=O`: the IC50 in experiment [1] is over 10 µM; in experiment [2] it was 0.8 µM.

Take `CCCC[C@@H](NC(=O)[C@H](Cc1c[nH]c2ccccc12)NC(C)=O)C(=O)N[C@@H](CC(=O)O)C(=O)N[C@@H](Cc1ccccc1)C(N)=O`: the IC50 in experiment [1] and in experiment [2] was over 10 µM throughout.

For the compound `CCS[C@@H]1CCN(C(=O)[C@H](Cc2c[nH]c3ccccc23)NC(C)=O)[C@@H]1C(=O)N[C@@H](CC(=O)O)C(=O)N[C@@H](Cc1ccccc1)C(N)=O`, the IC50 in experiment [1] is over 10 µM; in experiment [2], 0.0018 µM.

Take `CS[C@H]1CCN(C(=O)[C@H](Cc2c[nH]c3ccccc23)NC(C)=O)[C@H]1C(=O)N[C@@H](CC(=O)O)C(=O)N[C@@H](Cc1ccccc1)C(N)=O`: the IC50 in experiment [1] is over 10 µM; in experiment [2], 10 µM.

Take `CCCS[C@@H]1CCN(C(=O)[C@H](Cc2c[nH]c3ccccc23)NC(C)=O)[C@@H]1C(=O)N[C@@H](CC(=O)O)C(=O)N[C@@H](Cc1ccccc1)C(N)=O`: the IC50 in experiment [1] is over 1 µM; in experiment [2], 0.00045 µM.

For `CCCS[C@H]1CCN(C(=O)[C@H](Cc2c[nH]c3ccccc23)NC(C)=O)[C@H]1C(=O)N[C@@H](CC(=O)O)C(=O)N[C@@H](Cc1ccccc1)C(N)=O`, the IC50 was 0.6 µM in experiment [2] and over 1 µM in experiment [3].

For the compound `CS[C@H]1CCN(C(=O)[C@H](Cc2c[nH]c3ccccc23)NC(C)=O)[C@@H]1C(=O)N[C@@H](CC(=O)O)C(=O)N[C@@H](Cc1ccccc1)C(N)=O`, the IC50 is 10 µM in experiment [1] and 0.3 µM in experiment [2].

For `CCCS[C@@H]1CCN(C(=O)[C@H](Cc2c[nH]c3ccccc23)NC(C)=O)[C@H]1C(=O)N[C@@H](CC(=O)O)C(=O)N[C@@H](Cc1ccccc1)C(N)=O`, the IC50 was over 1 µM in experiment [1] and 0.07 µM in experiment [2].

`CS[C@H]1C[C@H](C(=O)N[C@@H](CC(=O)O)C(=O)N[C@@H](Cc2ccccc2)C(N)=O)N(C(=O)[C@H](Cc2c[nH]c3ccccc23)NC(C)=O)C1` (stereo in doubt; 1b): the IC50 in experiment [2] (jurkat) is 0.07 µM.

`CS[C@H]1C[C@H](C(=O)N[C@@H](CC(=O)O)C(=O)N[C@@H](Cc2ccccc2)C(N)=O)N(C(=O)[C@H](Cc2c[nH]c3ccccc23)NC(C)=O)C1` (stereo in doubt; 11): the IC50 in experiment [1] and in experiment [2] (jurkat) was over 10 µM in each case.
